{
  "source": "ChEMBL document CHEMBL2401730",
  "about": "“The macrocyclic peptide natural product CJ-15,208 is orally active and prevents reinstatement of extinguished cocaine-seeking behavior” (J Nat Prod, 2013)",
  "key": {"Mus musculus [1]": {"tested_on": "Mus musculus", "test": "Antinociceptive activity in C57BL/6J mouse at 60 mg/kg, po after 140 mins by warm water tail withdrawal assay", "format": "functional, organism-based", "set-up": "dose 60 mg/kg", "summary_of_the_method": "(§1)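 Adult male C57BL/6J mice (20-25 g); baseline tail-withdrawal latency in 55 °C water measured, then oral dosing in 1:1:8 ethanol/Tween 80/0.9% saline vehicle. Latency re-measured repeatedly over time, 15 s cut-off. %antinociception = 100×(test−control)/(15−control). ED50 with 95% CI; 7-24 mice/group; repeated-measures ANOVA at 10 min intervals for hour 1 and hour 2.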"}, "Mus musculus [2]": {"tested_on": "Mus musculus", "test": "Antagonist activity at kappa opioid receptor in po dosed C57BL/6J mouse assessed as inhibition of icv dosed U50,488-induced antinociception effect incubated for 3 hrs prior to testing by warm water tail withdrawal assay", "format": "functional, organism-based", "summary_of_the_method": "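Male C57BL/6J mice (20-25 g) given test agent orally in 1:1:8 ethanol/Tween 80/saline; 3 h later U50,488 given ip (10 mg/kg, in saline) or icv (30 nmol), with tail-withdrawal testing in 55 °C water 40 or 20 min afterwards, respectively. 15 s cut-off; % antinociception calculated from baseline latency. 8 mice/group; one-way ANOVA with Tukey HSD.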"}, "Mus musculus [3]": {"tested_on": "Mus musculus", "test": "Antinociceptive activity in C57BL/6J mouse at 0.3 mg/kg, po after 60 mins by warm water tail withdrawal assay", "format": "functional, organism-based", "set-up": "dose 0.3 mg/kg", "summary_of_the_method": "as §1"}, "Mus musculus [4]": {"tested_on": "Mus musculus", "test": "Prevention of stress-induced reinstatement of extinguished cocaine cocaine seeking behavior in C57BL/6J mouse at 30 mg/kg, po qd for 2 days measured 3 hrs post last dose by forced swim test", "format": "functional, organism-based", "set-up": "dose 30 mg/kg", "summary_of_the_method": "(§2)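 Counterbalanced CPP: four days of saline (30 min confinement), then cocaine 10 mg/kg sc 4 h later in the opposite compartment. Extinction followed over 3 weeks of twice-weekly tests. Oral 1:1:8 vehicle or 30/60 mg/kg given days 28-29, then either forced swim 3 h later or cocaine conditioning 30 min after day-29 dose. Place preference tested day 30 over 30 min; 12-16 mice/group; ANOVA/Tukey HSD.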"}, "Mus musculus [5]": {"tested_on": "Mus musculus", "test": "Antinociceptive activity in C57BL/6J mouse at 1 to 30 mg/kg, po after 120 mins by warm water tail withdrawal assay", "format": "functional, organism-based", "summary_of_the_method": "as §1"}, "Mus musculus [6]": {"tested_on": "Mus musculus", "test": "Prevention of stress-induced reinstatement of extinguished cocaine seeking behavior in C57BL/6J mouse at 60 mg/kg, po qd for 2 days measured 3 hrs post last dose by forced swim test", "format": "functional, organism-based", "set-up": "dose 60 mg/kg", "summary_of_the_method": "as §2"}, "Mus musculus [7]": {"tested_on": "Mus musculus", "test": "Antagonist activity at kappa opioid receptor in po dosed C57BL/6J mouse assessed as inhibition of ip dosed U50,488-induced antinociception effect incubated for 3 hrs prior to testing by warm water tail withdrawal assay"}, "Mus musculus [8]": {"tested_on": "Mus musculus", "test": "Prevention of cocaine-induced reinstatement of extinguished cocaine seeking behavior in C57BL/6J mouse at 30 to 60 mg/kg, po qd for 2 days followed by additional cycle of cocaine place conditioning at 30 mins post last dose measured on day 3", "format": "functional, organism-based", "summary_of_the_method": "as §2"}, "Mus musculus [9]": {"tested_on": "Mus musculus", "test": "Antinociceptive activity in po dosed C57BL/6J mouse after 40 mins by warm water tail withdrawal assay", "format": "functional", "summary_of_the_method": "as §1"}, "Mus musculus [10]": {"tested_on": "Mus musculus", "test": "Antinociceptive activity in C57BL/6J mouse at 1 to 60 mg/kg, po after 60 mins by warm water tail withdrawal assay", "format": "functional, organism-based", "summary_of_the_method": "as §1"}, "Mus musculus [11]": {"tested_on": "Mus musculus", "test": "Neurotoxicity in C57BL/6J mouse assessed as sedative effect at 10 to 60 mg/kg, po after 60 mins by rotarod test", "format": "toxicity, organism-based", "set-up": "dose 10-60 mg/kg, route oral", "settings": "in vivo, 1 h", "summary_of_the_method": "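Seven habituation trials, with the last used as baseline. Male C57BL/6J mice then received oral vehicle (1:1:8) or 10 or 60 mg/kg; the U50,488 comparator was given 10 mg/kg ip. Accelerating rotorod (0-20 rpm, 180 s maximum) over 60 min. Latency to fall expressed as % change from baseline; 7-8 mice/group; two-way ANOVA.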"}},
  "note": "Calls of active or inactive are those of the source. Where a SMILES comes first, the peptide text is derived from it. [ ]: non-standard residue; d: D form.",
  "data": [
    {"smiles": "O=C1N[C@@H](Cc2ccccc2)C(=O)N2CCC[C@@H]2C(=O)N[C@@H](Cc2ccccc2)C(=O)N[C@H]1Cc1c[nH]c2ccccc12", "note": "(cyclo(FWF[dP]))", "values": [
      {"measurement": "Activity", "setting": "Mus musculus [1]", "value": "Active"},
      {"measurement": "inhibition", "setting": "Mus musculus [2]", "value": "Dose-dependent effect"},
      {"measurement": "Activity", "setting": "Mus musculus [3]", "value": "inactive"},
      {"measurement": "Activity", "setting": "Mus musculus [4]", "value": "inactive"},
      {"measurement": "Activity", "setting": "Mus musculus [5]", "value": "inactive"},
      {"measurement": "Activity", "setting": "Mus musculus [6]", "value": "Active"},
      {"measurement": "inhibition", "setting": "Mus musculus [7]", "value": "Dose-dependent effect"},
      {"measurement": "Activity", "setting": "Mus musculus [8]", "value": "Active"},
      {"measurement": "ED50", "setting": "Mus musculus [9]", "value": 3.49, "unit": "mg/kg"},
      {"measurement": "Activity", "setting": "Mus musculus [10]", "value": "Active"},
      {"measurement": "Activity", "setting": "Mus musculus [11]", "value": "Non-toxic"}
    ]}
  ]
}
